Here are results for two molecules from ChEMBL document CHEMBL4052609, “(+)-Strebloside-Induced Cytotoxicity in Ovarian Cancer Cells Is Mediated through Cardiac Glycoside Signaling Networks” (J Nat Prod, 2017).

Calls of active or inactive are those of the source. The calls are words filed in the database; no cut-off is given here.

One assay relates to KURAMOCHI
Description: Antiproliferative activity against human Kuramochi cells after 72 hrs by CellTiter 96 aqueous one solution assay. Format: functional, cell-based. An outline of the steps: (§1)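 Log-phase cells harvested by trypsin with two PBS washes, seeded 5,000/well, incubated overnight. Serial dilutions of compound from DMSO stock added, 72 h exposure. Viability read by absorbance. IC50 (nM) calculated relative to DMSO solvent control.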

In assay [1] the test system is OVCAR-3. The assay can be described thus: Induction of apoptosis in human OVCAR3 cells assessed as upregulation of cleaved caspase 3 expression at 100 nM by Western blot analysis. Format: functional, cell-based. An outline of the steps:
(§2)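 Treated cells washed with PBS, lysed in RIPA on ice 15 min, cleared 14,000 g at 4 °C; 25 µg protein by BCA run on SDS-PAGE, PVDF, milk block, primary antibody overnight at 4 °C, HRP anti-rabbit, chemiluminescence; actin loading control; densitometry, n = 3, mean ± SEM.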

Assay [2] relates to OVCAR-3. The assay can be described thus: Induction of apoptosis in human OVCAR3 cells assessed as decrease in Bcl-xL levels at 100 nM by Western blot analysis. Format: functional, cell-based. The essentials:
as §2

Assay [3] is filed under the species Homo sapiens. Description: Inhibition of sodium potassium ATPase in human OVCAR3 cells assessed as increase in ERK phosphorylation levels at 100 nM after 120 mins by Western blot analysis. The class given is cell-based. The essentials: (§3)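 Cells exposed to 100 nM for indicated times; RIPA lysates, 25 µg protein on SDS-PAGE/PVDF probed for phospho-ERK and total ERK (1:500 each), HRP secondary, chemiluminescent detection.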

Assay [4] can be described thus: Antiproliferative activity against CD-1 mouse MOE cells derived from 85 to 120 passages after 72 hrs. The class given is functional, cell-based. The note with it: CD-1, MOE. An outline of the steps:
(§4)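 MOE cells from pooled oviducts of 8-week-old female CD1 mice in supplemented α-MEM with EGF, insulin, transferrin, selenite, β-estradiol; scrambled and PTEN shRNA/KRAS G12V clones kept under puromycin (plus hygromycin for the mutant). Log-phase cells seeded 5,000/well, overnight, DMSO-dissolved compound added, 72 h; viable cells read by MTS-type absorbance; IC50 in nM relative to DMSO control.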

For assay [5], the species on record is Homo sapiens. Description: Inhibition of sodium potassium ATPase in human OVSAHO cells assessed as upregulation of p21 protein expression at 100 nM by Western blot analysis. Format: cell-based. An outline of the steps:
as §2

The species named for assay [6] is Homo sapiens. Description: Inhibition of sodium potassium ATPase in human OVCAR3 cells assessed as downregulation of p53 protein expression at 100 nM after 72 hrs by Western blot analysis. The class given is cell-based. The essentials: as §2
Assay [7] in a line: Antiproliferative activity against human OVSAHO cells after 72 hrs by CellTiter 96 aqueous one solution assay. Format: functional, cell-based. An outline of the steps:
as §1

A short description of assay [8]: Antiproliferative activity against CD-1 mouse MOE cells harboring scrambled RNA after 72 hrs. Format: cell-based. Particulars: CD-1, MOE. An outline of the steps:
as §4

Assay [9] is described as follows: Antiproliferative activity against human IOSE-80 cells after 72 hrs by CellTiter 96 aqueous one solution assay. Format: cell-based. The note with it: IOSE80, 72 h. The essentials:
as §1

The subject of assay [10] is OVCAR-3. Description: Antiproliferative activity against human OVCAR3 cells after 72 hrs by CellTiter 96 aqueous one solution assay. Format: functional, cell-based. The note with it: OVCAR-3, 72 h. An outline of the steps: (§5)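 Log-phase cells harvested by trypsin with two PBS washes, seeded 5,000/well, incubated overnight. Serial dilutions of compound from DMSO stock added, 72 h exposure. Viability read by absorbance. IC50 (nM) calculated relative to DMSO solvent control. Cultures at 37 °C, 5% CO2 in their own media (RPMI, MEM, DMEM, or Medium 199/MCDB for IOSE-80).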

Another assay concerns MDA-MB-435. The assay can be described thus: Antiproliferative activity against human MDA-MB-435 cells after 72 hrs by CellTiter 96 aqueous one solution assay. The class given is functional, cell-based. The note with it: MDA-MB-435, 72 h. An outline of the steps:
as §1

The next assay relates to OVCAR-8. The assay can be described thus: Antiproliferative activity against human OVCAR8 cells after 72 hrs by CellTiter 96 aqueous one solution assay. Format: functional, cell-based. Particulars: OVCAR-8, 72 h. An outline of the steps:
as §5

The species entered for assay [11] is Homo sapiens. Description: Inhibition of sodium potassium ATPase in human OVCA432 cells assessed as downregulation of p53 protein expression at 100 nM after 72 hrs by Western blot analysis. The class given is cell-based. The essentials:
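Cells exposed to 100 nM for 72 h; RIPA lysates, 25 µg protein on SDS-PAGE/PVDF, anti-p53 (1:500) overnight at 4 °C, HRP secondary, chemiluminescence, actin control; densitometry.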

The test system of a further assay is HT-29. The assay can be described thus: Antiproliferative activity against human HT-29 cells after 72 hrs by CellTiter 96 aqueous one solution assay. The class given is functional, cell-based. Particulars: HT-29, 72 h. An outline of the steps:
as §1

A further assay relates to OVCAR-5. The assay can be described thus: Antiproliferative activity against human OVCAR5 cells after 72 hrs by CellTiter 96 aqueous one solution assay. The class given is functional, cell-based. Particulars: OVCAR-5, 72 h. The essentials:
as §1

Assay [12] is filed under the species Homo sapiens. The assay can be described thus: Inhibition of sodium potassium ATPase in human OVSAHO cells assessed as increase in ERK phosphorylation levels at 100 nM after 120 mins by Western blot analysis. The class given is cell-based. An outline of the steps: as §3
In assay [13] the test system is OVCAR-3. Description: Cell cycle arrest in human OVCAR3 cells assessed as accumulation at G2/M phase at 100 nM after 72 hrs by propidium iodide staining-based flow cytometry method. Format: functional. The essentials: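 Cells in 6-well plates treated 72 h, trypsinized, fixed in 70% ethanol, PBS-washed, stained in PBS with 1 mg/mL RNase and 50 µg/mL propidium iodide for 30 min in the dark at room temperature; DNA content by flow cytometry, phase distribution compared with vehicle.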

In assay [14] the test system is OVCAR-3. Description: Induction of apoptosis in human OVCAR3 cells assessed as decrease in Mcl-1 levels at 100 nM by Western blot analysis. The class given is functional, cell-based. An outline of the steps:
as §2

The subject of another assay is MDA-MB-231. The assay can be described thus: Antiproliferative activity against human MDA-MB-231 cells after 72 hrs by CellTiter 96 aqueous one solution assay. Format: functional, cell-based. Particulars: MDA-MB-231, 72 h. An outline of the steps:
as §1

Assay [15] deals with OVCAR-3. Description: Induction of apoptosis in human OVCAR3 cells assessed as upregulation of cleaved PARP expression at 100 nM by Western blot analysis. Format: functional, cell-based. An outline of the steps: as §2
The species entered for assay [16] is Homo sapiens. The assay can be described thus: Inhibition of sodium potassium ATPase in human OVSAHO cells assessed as downregulation of p53 protein expression at 100 nM after 72 hrs by Western blot analysis. The class given is cell-based.
A further assay has as its system OVCAR-4. Description: Antiproliferative activity against human OVCAR4 cells after 72 hrs by CellTiter 96 aqueous one solution assay. The note with it: OVCAR-4, 72 h. Format: functional, cell-based. The essentials: as §1
Assay [17] is described as follows: Antiproliferative activity against CD-1 mouse MOE cells derived from 8 to 25 passages after 72 hrs. Format: cell-based. Particulars: CD-1, MOE. The essentials:
as §4

For assay [18], the species on record is Homo sapiens. The assay can be described thus: Inhibition of sodium potassium ATPase in human OVCAR3 cells assessed as upregulation of p21 protein expression at 100 nM by Western blot analysis. The class given is cell-based. An outline of the steps: as §2
For assay [19], the species on record is Homo sapiens. Description: Inhibition of sodium potassium ATPase in human OVCAR3 cells assessed as reduction in TNFalpha-induced NFkappaB activation at 100 nM after 4 hrs by luciferase reporter gene assay relative to control. The class given is cell-based. The essentials:
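OVCAR3 plated 25,000/well, overnight, transfected 24 h with 0.05 µg/well NF-κB-element luciferase reporter in serum medium; then 10 ng/mL TNFα plus 100 nM compound for 4 h; luciferase luminescence, fold change versus untreated, ANOVA.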

Another assay relates to OVSAHO. The assay can be described thus: Induction of apoptosis in human OVSAHO cells assessed as upregulation of cleaved PARP expression at 100 nM after 72 hrs by Western blot analysis. The class given is functional, cell-based. An outline of the steps:
as §2

Assay [20] can be described thus: Antiproliferative activity against CD-1 mouse MOE cells harboring PTENshRNA/KRASG12V mutation after 72 hrs. The class given is functional, cell-based. Particulars: CD-1, MOE. The essentials:
as §4

Take `C[C@H]1O[C@@H](O[C@H]2[C@@H](O)C[C@H](O[C@H]3[C@@H](O)C[C@H](O[C@H]4CC[C@@]5(C)[C@H](CC[C@@H]6[C@@H]5CC[C@]5(C)[C@@H](C7=CC(=O)OC7)CC[C@]65O)C4)O[C@@H]3C)O[C@@H]2C)C[C@H](O)[C@@H]1O` [DIGITOXIN]: the half-inhibitory concentration (IC50) in the assay on KURAMOCHI is 5910 nM; in assay [4] it was above 50000 nM; in assay [7], 250 nM; in [8], above 50000 nM; in assay [9], 48.4 nM; in the assay on OVCAR-3 [10], 117 nM. Besides, the IC50 in the assay on MDA-MB-435 stood at 43.3 nM; in the assay with OVCAR-8, 71.5 nM; in the assay with HT-29, 67.6 nM; in the assay with OVCAR-5, 321 nM; with MDA-MB-231 it was 482 nM; with OVCAR-4, 426 nM. The IC50 in assay [17] and in assay [20] was above 50000 nM throughout. Moreover, the result with OVCAR-3 [1], in the assay on OVCAR-3 [2], in the assay on OVCAR-3 [13], with OVCAR-3 [14], in the assay on OVCAR-3 [15] and in the assay with OVSAHO was Active. The inhibition result in the assay filed under Homo sapiens [3], in the assay filed under Homo sapiens [5], in the assay listed under Homo sapiens [6], in the assay filed under Homo sapiens [11], in the assay filed under Homo sapiens [12] and in the assay listed under Homo sapiens [16] was “Active” each time. The inhibition result in the assay listed under Homo sapiens [18] is “Active”. The inhibition in the assay listed under Homo sapiens [19] is 50%.
As to `CO[C@H]1[C@H](O[C@H]2CC[C@]3(C=O)[C@H]4CC[C@]5(C)[C@@H](C6=CC(=O)OC6)CC[C@]5(O)[C@@H]4CC[C@]3(O)C2)O[C@H](C)[C@H](O)[C@@H]1OC` [STREBLOSIDE], the outcome in the assay with OVCAR-3 [1], with OVCAR-3 [2], in the assay on OVCAR-3 [13], in the assay on OVCAR-3 [14], in the assay on OVCAR-3 [15] and in the assay with OVSAHO was Active. The inhibition result in the assay filed under Homo sapiens [3], in the assay filed under Homo sapiens [5], in the assay filed under Homo sapiens [6], in the assay listed under Homo sapiens [11], in the assay filed under Homo sapiens [12] and in the assay listed under Homo sapiens [16] was “Active” in each case. In the assay listed under Homo sapiens [18], the inhibition result is “Active”. The half-maximal inhibitory concentration (IC50) in [4], in assay [8], in [17] and in assay [20] was above 50000 nM in each case. The inhibition in the assay listed under Homo sapiens [19] was 29%.
